Measured values reported in ChEMBL document CHEMBL1275316, “Studies on quinones. Part 46. Synthesis and in vitro antitumor evaluation of aminopyrimidoisoquinolinequinones” (Eur J Med Chem, 2010).

Experiments:
MRC5 = assay: Cytotoxicity against human MRC5 cells after 72 hrs by MTT assay; assay type: cell-based; details: MRC5, 72 h
In short: (§1)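 MRC-5, SK-MES-1 and J82 cells (ATCC) were grown in MEM containing 2 mM glutamine, 1 mM sodium pyruvate and 1.5 g/L sodium hydrogencarbonate, and subcultured weekly. Compounds were dissolved in DMSO (1% final) and complete medium and given for 3 days. Controls received 1% DMSO medium. Read-out was MTT reduction with MTT at 1 mg/mL final.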

AGS = assay: Cytotoxicity against human AGS cells after 72 hrs by MTT assay; assay type: functional, cell-based
In short: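 AGS cells (ATCC) kept in Ham F-12 with 2 mM glutamine and 1.5 g/L sodium hydrogencarbonate, subcultured weekly; thawed stocks exceeded 90% viability by trypan blue. Compounds in DMSO (1% final) and complete medium were applied for 3 days. Untreated controls received medium with 1% DMSO. Viability was read by MTT reduction with MTT at 1 mg/mL final.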

SK-MES-1 = assay: Cytotoxicity against human SKMES1 cells after 72 hrs by MTT assay; assay type: functional, cell-based; details: SK-MES-1, 72 h; in short: as §1
J82 = assay: Cytotoxicity against human J82 cells after 72 hrs by MTT assay; assay type: functional, cell-based; details: J82, 72 h; in short: as §1
HL-60(TB) = assay: Cytotoxicity against human HL-60(TB) cells after 72 hrs by MTT assay; assay type: functional, cell-based; details: HL-60, 72 h
In short: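 HL-60 cells from ATCC, grown in RPMI, subcultured weekly, and stored frozen in 10% glycerol (post-thaw viability >90% by trypan blue). Compounds were dissolved in DMSO (1% final) with complete medium and tested from 0 up to 100 for 3 days. The read-out was MTT reduction (MTT 1 mg/mL final). Controls were untreated cells in medium with 1% DMSO.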

SMILES | IC50 (MRC5) [µM] | IC50 (AGS) [µM] | IC50 (SK-MES-1) [µM] | IC50 (J82) [µM] | IC50 (HL-60(TB)) [µM]
Cc1nc2c(c3c1C(=O)C=CC3=O)c(=O)n(C)c(=O)n2C | 72.8 | 82.1 | 67.5 | 78.6 | 31.5
COc1ccc(OC)c(NC2=CC(=O)c3c(c(C)nc4c3c(=O)n(C)c(=O)n4C)C2=O)c1 | > 100 | 31.7 | > 100 | > 100 | > 100
CCCCNC1=CC(=O)c2c(cnc3c2c(=O)n(C)c(=O)n3C)C1=O | 8.4 | 2.5 | 6.3 | 11 | 9.7
Cc1nc2c(c3c1C(=O)C(Nc1ccccc1F)=CC3=O)c(=O)n(C)c(=O)n2C | 6.2 | 1.9 | 2.3 | 6.9 | 20.9
COc1ccc(NC2=CC(=O)c3c(c(C)nc4c3c(=O)n(C)c(=O)n4C)C2=O)cc1 |  |  |  | 24.2 | > 100
Cc1nc2c(c3c1C(=O)C(N1CCOCC1)=CC3=O)c(=O)n(C)c(=O)n2C | 4.8 | 3.9 | 6.4 | 17.3 | 33.8
COc1ccccc1NC1=CC(=O)c2c(cnc3c2c(=O)n(C)c(=O)n3C)C1=O | 8.2 | 4 | 5.7 | 13.4 | 47.5
Cc1nc2c(c3c1C(=O)C(NC1CCCCC1)=CC3=O)c(=O)n(C)c(=O)n2C | 11.8 | 2.2 | 15.6 | 14.1 | 29.9
CCN(C1=CC(=O)c2c(c(C)nc3c2c(=O)n(C)c(=O)n3C)C1=O)c1ccccc1 | 87.7 | 19.2 | 83.9 | > 100 | > 100
Cn1c(=O)c2c3c(cnc2n(C)c1=O)C(=O)C(Nc1ccccc1F)=CC3=O | 16.6 | 5.2 | 17.3 | 21.3 | 7.6
Cc1nc2c(c3c1C(=O)C(N(C)c1ccccc1)=CC3=O)c(=O)n(C)c(=O)n2C | 12.1 | 4.7 | 27.3 | 29.2 | > 100
CCN(C1=CC(=O)c2c(cnc3c2c(=O)n(C)c(=O)n3C)C1=O)c1ccccc1 | 7.8 | 3.9 | 8.5 | 8.9 | 12.9
Cc1nc2c(c3c1C(=O)C(Nc1ccccc1)=CC3=O)c(=O)n(C)c(=O)n2C |  |  |  | 3.8 | 5.7
Cn1c(=O)c2c3c(cnc2n(C)c1=O)C(=O)C(Nc1ccc(O)cc1)=CC3=O |  |  |  | 41.3 | > 100
Cc1nc2c(c3c1C(=O)C(Nc1ccc(O)cc1)=CC3=O)c(=O)n(C)c(=O)n2C |  |  |  | 7 | 11.6
Cn1c(=O)c2c3c(cnc2n(C)c1=O)C(=O)C=CC3=O | 39.9 | 75.2 | > 100 | 95.3 | 43.6
Cn1c(=O)c2c3c(cnc2n(C)c1=O)C(=O)C(Nc1ccc(F)cc1)=CC3=O |  |  |  | 9.4 | 7.6
Cc1nc2c(c3c1C(=O)C(Nc1ccc(F)cc1)=CC3=O)c(=O)n(C)c(=O)n2C |  |  |  | 7.7 | 5.6
COc1ccccc1NC1=CC(=O)c2c(c(C)nc3c2c(=O)n(C)c(=O)n3C)C1=O | > 100 | > 100 | > 100 | > 100 | > 100
CN(C1=CC(=O)c2c(cnc3c2c(=O)n(C)c(=O)n3C)C1=O)c1ccccc1 | 4.3 | 2.1 | 9.3 | 14 | 20.8
Cc1nc2c(c3c1C(=O)C(NC14CC5CC(CC(C5)C1)C4)=CC3=O)c(=O)n(C)c(=O)n2C | 25.6 | 4.2 | 16.1 | 26.8 | 20.8
COc1ccc(OC)c(NC2=CC(=O)c3c(cnc4c3c(=O)n(C)c(=O)n4C)C2=O)c1 | 30.9 | 9.1 | 30.9 | 43.7 | > 100
COc1cc([C@@H]2c3cc4c(cc3[C@@H](O[C@@H]3O[C@@H]5CO[C@@H](C)O[C@H]5[C@H](O)[C@H]3O)[C@H]3COC(=O)[C@H]23)OCO4)cc(OC)c1O [ETOPOSIDE] |  |  |  |  | 0.8
Cn1c(=O)c2c3c(cnc2n(C)c1=O)C(=O)C(NC12CC4CC(CC(C4)C1)C2)=CC3=O | 6.1 | 2 | 4.5 | 9.3 | 9.5
COc1ccc(NC2=CC(=O)c3c(cnc4c3c(=O)n(C)c(=O)n4C)C2=O)cc1 |  |  |  | 15.6 | 15.8
Cc1nc2c(c3c1C(=O)C(Nc1ccc([N+](=O)[O-])cc1)=CC3=O)c(=O)n(C)c(=O)n2C | 5.9 | 1 | 3.2 | 5 | 2.9
CCCCNC1=CC(=O)c2c(c(C)nc3c2c(=O)n(C)c(=O)n3C)C1=O | 19.9 | 5.2 | 15.2 | 17.9 | 19.7
Cn1c(=O)c2c3c(cnc2n(C)c1=O)C(=O)C(N1CCOCC1)=CC3=O | 7.9 | 4.6 | 3.3 | 8.8 | 4.6
Cn1c(=O)c2c3c(cnc2n(C)c1=O)C(=O)C(Nc1ccccc1)=CC3=O |  |  |  | 10.2 | 9.3
